ChEMBL document CHEMBL4325889, “Natural products hybrids: 3,5,4'-Trimethoxystilbene-5,6,7-trimethoxyflavone chimeric analogs as potential cytotoxic agents against diverse human cancer cells” (Eur J Med Chem, 2019)

How the values were obtained:
Assay type in all cases: functional
CCRF-CEM = assay: Growth inhibition of human CCRF-CEM cells at 10 uM after 48 hrs by SRB assay relative to control; conditions: read-out: GI
How it was run: (§1)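 Screened at the National Cancer Institute by the standard NCI protocol using the sulforhodamine B assay, which measures cellular protein. Single dose of 10 µM. Result is percent growth inhibition; values above 100% mean cell number fell below the initial population. Values are the average of duplicates.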

MOLT-4 = assay: Growth inhibition of human MOLT4 cells at 10 uM after 48 hrs by SRB assay relative to control; conditions: MOLT-4, 48 h, read-out: GI; how it was run: as §1
RPMI-8226 = assay: Growth inhibition of human RPMI8226 cells at 10 uM after 48 hrs by SRB assay relative to control; conditions: RPMI-8226, 48 h, read-out: GI; how it was run: as §1
SR = assay: Growth inhibition of human SR cells at 10 uM after 48 hrs by SRB assay relative to control; conditions: read-out: GI
How it was run: (§2)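 NCI screen against its human cancer cell line panel by the standard NCI protocol, SRB protein stain. Single dose of 10 μM. Percent growth inhibition versus control; values above 100% mean the cell population fell below the starting number. Each value is the mean of duplicates.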

A549 = assay: Growth inhibition of human A549 cells at 10 uM after 48 hrs by SRB assay relative to control; conditions: A549, 48 h, read-out: GI; how it was run: as §1
HOP-62 = assay: Growth inhibition of human HOP62 cells at 10 uM after 48 hrs by SRB assay relative to control; conditions: HOP-62, 48 h, read-out: GI; how it was run: as §1
HOP-92 = assay: Growth inhibition of human HOP92 cells at 10 uM after 48 hrs by SRB assay relative to control; conditions: HOP-92, 48 h, read-out: GI; how it was run: as §1
NCI-H23 = assay: Growth inhibition of human NCI-H23 cells at 10 uM after 48 hrs by SRB assay relative to control; conditions: NCI-H23, 48 h, read-out: GI; how it was run: as §1
NCI-H322M = assay: Growth inhibition of human NCI-H322M cells at 10 uM after 48 hrs by SRB assay relative to control; conditions: read-out: GI; how it was run: as §1
NCI-H460 = assay: Growth inhibition of human NCI-H460 cells at 10 uM after 48 hrs by SRB assay relative to control; conditions: NCI-H460, 48 h, read-out: GI; how it was run: as §1
NCI-H522 = assay: Growth inhibition of human NCI-H522 cells at 10 uM after 48 hrs by SRB assay relative to control; conditions: NCI-H522, 48 h, read-out: GI; how it was run: as §1
COLO 205 = assay: Growth inhibition of human COLO205 cells at 10 uM after 48 hrs by SRB assay relative to control; conditions: COLO 205, 48 h, read-out: GI; how it was run: as §1
HCT-15 = assay: Growth inhibition of human HCT15 cells at 10 uM after 48 hrs by SRB assay relative to control; conditions: HCT-15, 48 h, read-out: GI; how it was run: as §1
HT-29 = assay: Growth inhibition of human HT-29 cells at 10 uM after 48 hrs by SRB assay relative to control; conditions: HT-29, 48 h, read-out: GI; how it was run: as §1
KM12 = assay: Growth inhibition of human KM12 cells at 10 uM after 48 hrs by SRB assay relative to control; conditions: KM12, 48 h, read-out: GI; how it was run: as §1
SW-620 = assay: Growth inhibition of human SW620 cells at 10 uM after 48 hrs by SRB assay relative to control; conditions: SW-620, 48 h, read-out: GI; how it was run: as §2
SF-295 = assay: Growth inhibition of human SF295 cells at 10 uM after 48 hrs by SRB assay relative to control; conditions: SF-295, 48 h, read-out: GI; how it was run: as §1
SF-539 = assay: Growth inhibition of human SF539 cells at 10 uM after 48 hrs by SRB assay relative to control; conditions: SF-539, 48 h, read-out: GI; how it was run: as §1
SNB-75 = assay: Growth inhibition of human SNB75 cells at 10 uM after 48 hrs by SRB assay relative to control; conditions: SNB-75, 48 h, read-out: GI; how it was run: as §2
U-251 = assay: Growth inhibition of human U251 cells at 10 uM after 48 hrs by SRB assay relative to control; conditions: U-251, 48 h, read-out: GI; how it was run: as §2
LOX IMVI = assay: Growth inhibition of human LOXIMVI cells at 10 uM after 48 hrs by SRB assay relative to control; conditions: read-out: GI; how it was run: as §1
Malme-3M = assay: Growth inhibition of human MALME-3M cells at 10 uM after 48 hrs by SRB assay relative to control; conditions: read-out: GI; how it was run: as §1
SK-MEL-2 = assay: Growth inhibition of human SK-MEL-2 cells at 10 uM after 48 hrs by SRB assay relative to control; conditions: SK-MEL-2, 48 h, read-out: GI; how it was run: as §1
SK-MEL-28 = assay: Growth inhibition of human SK-MEL-28 cells at 10 uM after 48 hrs by SRB assay relative to control; conditions: SK-MEL-28, 48 h, read-out: GI; how it was run: as §1
UACC-257 = assay: Growth inhibition of human UACC257 cells at 10 uM after 48 hrs by SRB assay relative to control; conditions: UACC-257, 48 h, read-out: GI; how it was run: as §2
IGROV-1 = assay: Growth inhibition of human IGROV1 cells at 10 uM after 48 hrs by SRB assay relative to control; conditions: IGROV-1, 48 h, read-out: GI; how it was run: as §1
OVCAR-4 = assay: Growth inhibition of human OVCAR4 cells at 10 uM after 48 hrs by SRB assay relative to control; conditions: OVCAR-4, 48 h, read-out: GI; how it was run: as §1
786-0 = assay: Growth inhibition of human 786-0 cells at 10 uM after 48 hrs by SRB assay relative to control; conditions: 786-0, 48 h, read-out: GI; how it was run: as §1
ACHN = assay: Growth inhibition of human ACHN cells at 10 uM after 48 hrs by SRB assay relative to control; conditions: read-out: GI; how it was run: as §1
CAKI-1 = assay: Growth inhibition of human Caki1 cells at 10 uM after 48 hrs by SRB assay relative to control; conditions: CAKI-1, 48 h, read-out: GI; how it was run: as §1
SN12C = assay: Growth inhibition of human SN12C cells at 10 uM after 48 hrs by SRB assay relative to control; conditions: read-out: GI; how it was run: as §1
TK-10 = assay: Growth inhibition of human TK10 cells at 10 uM after 48 hrs by SRB assay relative to control; conditions: TK-10, 48 h, read-out: GI; how it was run: as §2
UO-31 = assay: Growth inhibition of human UO31 cells at 10 uM after 48 hrs by SRB assay relative to control; conditions: UO-31, 48 h, read-out: GI; how it was run: as §2
MCF7 = assay: Growth inhibition of human MCF7 cells at 10 uM after 48 hrs by SRB assay relative to control; conditions: MCF7, 48 h, read-out: GI; how it was run: as §1
Hs-578T = assay: Growth inhibition of human Hs 578T cells at 10 uM after 48 hrs by SRB assay relative to control; conditions: read-out: GI; how it was run: as §1
MDA-MB-468 = assay: Growth inhibition of human MDA-MB-468 cells at 10 uM after 48 hrs by SRB assay relative to control; conditions: MDA-MB-468, 48 h, read-out: GI; how it was run: as §1

| Structure (SMILES) | inhibition of growth at 10 µM (CCRF-CEM) [%] | inhibition of growth at 10 µM (MOLT-4) [%] | inhibition of growth at 10 µM (RPMI-8226) [%] | inhibition of growth at 10 µM (SR) [%] | inhibition of growth at 10 µM (A549) [%] | inhibition of growth at 10 µM (HOP-62) [%] | inhibition of growth at 10 µM (HOP-92) [%] | inhibition of growth at 10 µM (NCI-H23) [%] | inhibition of growth at 10 µM (NCI-H322M) [%] | inhibition of growth at 10 µM (NCI-H460) [%] | inhibition of growth at 10 µM (NCI-H522) [%] | inhibition of growth at 10 µM (COLO 205) [%] | inhibition of growth at 10 µM (HCT-15) [%] | inhibition of growth at 10 µM (HT-29) [%] | inhibition of growth at 10 µM (KM12) [%] | inhibition of growth at 10 µM (SW-620) [%] | inhibition of growth at 10 µM (SF-295) [%] | inhibition of growth at 10 µM (SF-539) [%] | inhibition of growth at 10 µM (SNB-75) [%] | inhibition of growth at 10 µM (U-251) [%] | further results |
| --- | --- | --- | --- | --- | --- | --- | --- | --- | --- | --- | --- | --- | --- | --- | --- | --- | --- | --- | --- | --- | --- |
| COc1cc2oc(-c3cccc(C(=O)Nc4ccc5c(c4)OCO5)c3)cc(=O)c2c(OC)c1OC | 36.6 | 35.2 | 79.1 | 52.4 | 25.5 | 26.6 | 21.9 | 10.3 | 22.6 | 26.9 | 26.9 | 24.4 | 28.2 | 17.2 | 32.7 | -4.89 | 2.37 | 14.7 | -1.27 | 9.36 | inhibition of growth at 10 µM (LOX IMVI): 81.5%; inhibition of growth at 10 µM (Malme-3M): 1.22%; inhibition of growth at 10 µM (SK-MEL-2): -2.38%; inhibition of growth at 10 µM (SK-MEL-28): 20.4%; inhibition of growth at 10 µM (UACC-257): 5.96%; inhibition of growth at 10 µM (IGROV-1): 39.8%; inhibition of growth at 10 µM (OVCAR-4): 3.72%; inhibition of growth at 10 µM (786-0): 7.44%; inhibition of growth at 10 µM (ACHN): 10.2%; inhibition of growth at 10 µM (CAKI-1): 27.9%; inhibition of growth at 10 µM (SN12C): 30.8%; inhibition of growth at 10 µM (TK-10): 16.1%; inhibition of growth at 10 µM (UO-31): 41%; inhibition of growth at 10 µM (MCF7): 17.9%; inhibition of growth at 10 µM (Hs-578T): 14%; inhibition of growth at 10 µM (MDA-MB-468): 1.72% |
| COc1cc(NC(=O)c2cccc(-c3cc(=O)c4c(OC)c(OC)c(OC)cc4o3)c2)cc(OC)c1OC | 68.7 | 89.6 | 99.7 | 70.2 | 56.5 | 62.5 | 75.3 | 51.2 | 30.5 | 70 | 65.3 | 55.7 | 59.3 | 69 | 54.2 | 33 | 55 | 47.4 | 25.3 | 55.1 | inhibition of growth at 10 µM (LOX IMVI): 75.6%; inhibition of growth at 10 µM (Malme-3M): 43.6%; inhibition of growth at 10 µM (SK-MEL-2): 58.3%; inhibition of growth at 10 µM (SK-MEL-28): 36.5%; inhibition of growth at 10 µM (UACC-257): 47.2%; inhibition of growth at 10 µM (IGROV-1): 48.2%; inhibition of growth at 10 µM (OVCAR-4): 25.1%; inhibition of growth at 10 µM (786-0): 68.2%; inhibition of growth at 10 µM (ACHN): 43.3%; inhibition of growth at 10 µM (CAKI-1): 59.4%; inhibition of growth at 10 µM (SN12C): 54.1%; inhibition of growth at 10 µM (TK-10): 30.6%; inhibition of growth at 10 µM (UO-31): 79.1%; inhibition of growth at 10 µM (MCF7): 65.7%; inhibition of growth at 10 µM (Hs-578T): 90.8%; inhibition of growth at 10 µM (MDA-MB-468): 52.6% |
| COc1cc2oc(-c3cccc(NC(=O)c4ccc5c(c4)OCO5)c3)cc(=O)c2c(O)c1OC | 11.7 | 15.8 | 20.6 | 19 | 13.5 | 47.9 | 38.5 | 13.4 | 15.7 | 16.7 | 41.5 | 2.46 | 0.04 | 15.6 | 1.48 | -1.42 | 19 | 77.4 | 47.6 | 27.1 | inhibition of growth at 10 µM (LOX IMVI): 5.74%; inhibition of growth at 10 µM (Malme-3M): 7.67%; inhibition of growth at 10 µM (SK-MEL-2): 6.66%; inhibition of growth at 10 µM (SK-MEL-28): 15.2%; inhibition of growth at 10 µM (UACC-257): 17.2%; inhibition of growth at 10 µM (IGROV-1): 5.56%; inhibition of growth at 10 µM (OVCAR-4): 25.8%; inhibition of growth at 10 µM (786-0): 29.9%; inhibition of growth at 10 µM (ACHN): 30.5%; inhibition of growth at 10 µM (CAKI-1): 34.4%; inhibition of growth at 10 µM (SN12C): 9.48%; inhibition of growth at 10 µM (TK-10): 15.3%; inhibition of growth at 10 µM (UO-31): 15.8%; inhibition of growth at 10 µM (MCF7): 11.4%; inhibition of growth at 10 µM (Hs-578T): 26.1%; inhibition of growth at 10 µM (MDA-MB-468): 17.6% |
